From publication PMC2755634 (Clinical cancer research : an official journal of the …, 2009)
Values belong to the molecule of their own block, whether it stands above or below them.

Experiments:
HepG2 cells = experiment: MTT cell viability assay; type: cell-based, human; details: 0−100 μM, data not shown
Method in brief: (§1)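 Viability was read as MTT tetrazolium reduction in confluent HepG2 (RPMI 1640) or LS180 (Eagle's MEM with Earle's balanced salts) cells at 37 °C, 5% CO2. Test compound was given at 0–100 µmol/L from DMSO stock; final DMSO ≤0.1%.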

LS180 cells = experiment: MTT cell viability assay; type: cell-based, human; details: 0−100 μM, data not shown
Method in brief: as §1

[1] = system: CYP1A1, CYP1A2, CYP1B1 (EROD activity); experiment: EROD activity in intact HepG2 cells; type: cell-based, human; details: 24 hours; for inhibition of TCDD (PAH)-induced EROD activity: 50 μM compound + 250 pmol TCDD; for induction of EROD activity: 50 μM compound alone
CYP1A1 = target: T1, CYP1A1 (Homo sapiens, UniProt P04798); experiment: Recombinant CYP1A1 Supersomes EROD activity; type: biochemical; details: for change of Vmax with increasing compound concentration / nature of CYP1A1 inhibition (Michaelis-Menten kinetic analysis): recombinant CYP1A1 Supersomes
T1 sequence (P04798 1-512): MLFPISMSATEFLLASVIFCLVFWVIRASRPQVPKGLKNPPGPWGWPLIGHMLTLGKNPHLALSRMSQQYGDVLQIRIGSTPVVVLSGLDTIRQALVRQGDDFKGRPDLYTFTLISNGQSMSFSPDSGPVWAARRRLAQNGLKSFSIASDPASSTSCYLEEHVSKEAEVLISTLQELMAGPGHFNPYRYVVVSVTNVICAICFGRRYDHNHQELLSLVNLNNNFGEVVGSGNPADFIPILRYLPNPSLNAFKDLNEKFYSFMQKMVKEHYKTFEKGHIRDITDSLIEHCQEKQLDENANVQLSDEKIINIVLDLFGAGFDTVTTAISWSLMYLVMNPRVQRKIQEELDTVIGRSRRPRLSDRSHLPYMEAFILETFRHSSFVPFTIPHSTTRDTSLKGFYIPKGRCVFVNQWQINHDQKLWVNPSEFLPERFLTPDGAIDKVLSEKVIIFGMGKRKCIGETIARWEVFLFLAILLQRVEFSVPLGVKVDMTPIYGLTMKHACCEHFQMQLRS

phase II genes = experiment: Phase II gene expression; type: cell-based, human; details: RT-PCR
[2] = rats; cited from earlier work
CYP1A1 mRNA [3] = experiment: CYP1A1 mRNA expression by RT-PCR in HepG2 cells; details: co-treatment with 250 pmol TCDD or 1 μM DMBA, 24 hours
CYP1A2 mRNA [4] = experiment: CYP1A2 mRNA expression by RT-PCR in HepG2 cells; details: co-treatment with 250 pmol TCDD or 1 μM DMBA, 24 hours
CYP1B1 mRNA [5] = experiment: CYP1B1 mRNA expression by RT-PCR in HepG2 cells; details: 24 hours; for effect on TCDD- and DMBA-induced CYP1B1 mRNA expression: co-treatment with 250 pmol TCDD or 1 μM DMBA
CYP1A1 mRNA [6] = experiment: CYP1A1 mRNA expression by RT-PCR in LS180 cells; details: co-treatment with 250 pmol TCDD or 1 μM DMBA, 24 hours
CYP1A2 mRNA [7] = experiment: CYP1A2 mRNA expression by RT-PCR in LS180 cells; details: co-treatment with 250 pmol TCDD or 1 μM DMBA, 24 hours
CYP1B1 mRNA [8] = experiment: CYP1B1 mRNA expression by RT-PCR in LS180 cells; details: 24 hours; for effect on TCDD- and DMBA-induced CYP1B1 mRNA expression: co-treatment with 250 pmol TCDD or 1 μM DMBA
[9] = system: CYP1A1 heterogeneous nuclear RNA (hnCYP1A1); experiment: CYP1A1 gene transcription rate; details: HepG2; co-treatment with 250 pmol TCDD or 1 μM DMBA
[10] = target: T2, aryl hydrocarbon receptor (AhR) (Homo sapiens, UniProt P35869); experiment: Chromatin immunoprecipitation; details: HepG2; 50 μM compound + 10 nmol TCDD; 90 minutes; TCDD alone 6.2-fold
T2 sequence (P35869 11-848): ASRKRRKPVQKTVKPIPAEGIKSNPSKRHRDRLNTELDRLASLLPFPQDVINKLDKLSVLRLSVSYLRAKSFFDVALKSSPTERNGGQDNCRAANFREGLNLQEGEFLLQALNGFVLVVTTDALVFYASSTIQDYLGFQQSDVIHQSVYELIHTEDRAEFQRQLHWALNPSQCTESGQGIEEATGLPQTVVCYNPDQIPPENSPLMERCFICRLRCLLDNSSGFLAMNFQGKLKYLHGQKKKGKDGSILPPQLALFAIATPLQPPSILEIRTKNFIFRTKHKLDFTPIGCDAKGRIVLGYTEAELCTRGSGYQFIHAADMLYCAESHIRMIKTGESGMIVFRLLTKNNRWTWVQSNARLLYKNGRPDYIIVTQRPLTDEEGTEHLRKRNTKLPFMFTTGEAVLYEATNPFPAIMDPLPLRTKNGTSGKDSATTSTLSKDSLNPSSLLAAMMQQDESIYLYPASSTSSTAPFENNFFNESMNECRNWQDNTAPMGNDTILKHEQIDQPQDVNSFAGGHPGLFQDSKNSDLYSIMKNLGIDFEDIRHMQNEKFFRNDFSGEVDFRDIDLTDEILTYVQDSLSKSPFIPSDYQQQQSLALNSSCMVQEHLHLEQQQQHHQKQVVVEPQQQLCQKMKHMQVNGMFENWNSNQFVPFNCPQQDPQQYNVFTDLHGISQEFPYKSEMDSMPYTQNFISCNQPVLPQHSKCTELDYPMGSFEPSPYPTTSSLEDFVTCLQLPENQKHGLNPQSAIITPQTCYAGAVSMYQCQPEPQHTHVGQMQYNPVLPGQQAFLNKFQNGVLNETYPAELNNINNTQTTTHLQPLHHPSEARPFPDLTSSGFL

CYP1B1 = target: T3, CYP1B1 (Homo sapiens, UniProt Q16678); experiment: Recombinant CYP1B1 Supersomes EROD activity; type: biochemical
T3 sequence (Q16678 1-543): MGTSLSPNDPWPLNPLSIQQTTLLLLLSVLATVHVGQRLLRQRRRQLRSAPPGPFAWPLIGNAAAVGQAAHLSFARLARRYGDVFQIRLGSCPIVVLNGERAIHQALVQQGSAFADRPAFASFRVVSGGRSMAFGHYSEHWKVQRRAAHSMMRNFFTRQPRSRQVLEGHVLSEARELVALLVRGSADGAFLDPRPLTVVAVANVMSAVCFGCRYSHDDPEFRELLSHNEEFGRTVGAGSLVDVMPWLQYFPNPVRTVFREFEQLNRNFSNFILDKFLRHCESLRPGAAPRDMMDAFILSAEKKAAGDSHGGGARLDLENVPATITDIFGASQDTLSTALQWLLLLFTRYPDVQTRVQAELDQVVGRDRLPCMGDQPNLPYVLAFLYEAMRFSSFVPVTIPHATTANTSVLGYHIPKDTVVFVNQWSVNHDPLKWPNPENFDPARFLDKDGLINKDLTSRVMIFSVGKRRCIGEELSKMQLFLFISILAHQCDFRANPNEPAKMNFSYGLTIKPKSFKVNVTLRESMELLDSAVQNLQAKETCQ

CYP1A2 = target: T4, CYP1A2 (Homo sapiens, UniProt P05177); experiment: Recombinant CYP1A2 Supersomes EROD activity; type: biochemical
T4 sequence (P05177 1-516): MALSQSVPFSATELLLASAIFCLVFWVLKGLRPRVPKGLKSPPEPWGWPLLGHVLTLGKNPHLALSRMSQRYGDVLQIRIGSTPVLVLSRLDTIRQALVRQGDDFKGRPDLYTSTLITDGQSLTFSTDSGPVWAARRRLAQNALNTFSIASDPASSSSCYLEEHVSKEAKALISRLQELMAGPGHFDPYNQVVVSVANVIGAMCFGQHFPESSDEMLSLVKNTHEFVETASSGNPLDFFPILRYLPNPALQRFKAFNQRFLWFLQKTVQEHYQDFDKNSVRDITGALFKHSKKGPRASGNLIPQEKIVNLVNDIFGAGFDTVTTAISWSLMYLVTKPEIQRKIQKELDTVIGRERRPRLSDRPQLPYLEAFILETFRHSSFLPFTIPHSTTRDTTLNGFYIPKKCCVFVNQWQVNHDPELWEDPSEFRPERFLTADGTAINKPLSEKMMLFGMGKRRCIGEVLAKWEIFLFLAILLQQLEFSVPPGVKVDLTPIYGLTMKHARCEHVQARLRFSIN

G6PD mRNA = G6PD mRNA expression by RT-PCR in HepG2 cells; type: cell-based, human; details: 50 μM, 24 hours, over 18S RNA control
[11] = system: catalase and glutathione reductase; details: 25 μM; cited from earlier work
[12] = system: CYP1A1 heterogeneous nuclear RNA (hnCYP1A1)

SMILES: O=C(Cc1ccccc1Nc1c(Cl)cccc1Cl)Oc1ccc(-c2cc(=S)ss2)cc1 [ACS 15, 2-[(2,6-dichlorophenyl)amino]benzeneacetic acid 4-(3H-1,2,dithiol-3-thione-5-yl)phenyl ester]
cell viability (MTT) (HepG2 cells): non-toxic
cell viability (MTT) (LS180 cells): non-toxic
inhibition of TCDD (PAH)-induced EROD activity [1]: inhibited
change of Vmax with increasing compound concentration (CYP1A1): unchanged
nature of CYP1A1 inhibition (Michaelis-Menten kinetic analysis) (CYP1A1): competitive
effect on phase II gene expression (phase II genes): No significant increases
less gastro-intestinal damage than diclofenac [2]: > 90%
effect on TCDD- and DMBA-induced CYP1A1 mRNA expression (CYP1A1 mRNA [3]): inhibited in a concentration-dependent manner
effect on TCDD- and DMBA-induced CYP1A2 mRNA expression (CYP1A2 mRNA [4]): inhibited in a concentration-dependent manner
effect on TCDD- and DMBA-induced CYP1B1 mRNA expression (CYP1B1 mRNA [5]): inhibited in a concentration-dependent manner
effect on TCDD- and DMBA-induced CYP1A1 mRNA expression (CYP1A1 mRNA [6]): inhibited in a concentration-dependent manner
effect on TCDD- and DMBA-induced CYP1A2 mRNA expression (CYP1A2 mRNA [7]): inhibited in a concentration-dependent manner
effect on TCDD- and DMBA-induced CYP1B1 mRNA expression (CYP1B1 mRNA [8]): inhibited in a concentration-dependent manner
effect on TCDD- and DMBA-stimulated hnCYP1A1 expression [9]: abrogated the stimulatory effects
level of activated AhR on co-treatment with TCDD (ChIP) [10]: 2.6 fold

inhibition of TCDD (PAH)-induced EROD activity [1]: inhibited
induction of EROD activity [1]: 0.46 +/− 0.01 pmoles/min/well
IC50 (CYP1A1): 0.04 µM
change of Vmax with increasing compound concentration (CYP1A1): unchanged
nature of CYP1A1 inhibition (Michaelis-Menten kinetic analysis) (CYP1A1): competitive
IC50 (CYP1B1): 0.23 µM
IC50 (CYP1A2): 3.1 µM
effect on TCDD- and DMBA-induced CYP1A1 mRNA expression (CYP1A1 mRNA [3]): similar
effect on TCDD- and DMBA-induced CYP1A2 mRNA expression (CYP1A2 mRNA [4]): similar
effect on TCDD- and DMBA-induced CYP1B1 mRNA expression (CYP1B1 mRNA [5]): similar
effect on TCDD- and DMBA-induced CYP1A1 mRNA expression (CYP1A1 mRNA [6]): similar
effect on TCDD- and DMBA-induced CYP1A2 mRNA expression (CYP1A2 mRNA [7]): similar
effect on TCDD- and DMBA-induced CYP1B1 mRNA expression (CYP1B1 mRNA [8]): similar
effect on TCDD- and DMBA-stimulated hnCYP1A1 expression [9]: similar
SMILES: CC1=C(CC(=O)Oc2ccc(-c3cc(=S)ss3)cc2)c2cc(F)ccc2/C1=C\c1ccc([S+](C)[O-])cc1 (stereo not shown) [ACS 18, (Z)-5-Fluoro-2-methyl-1-[[4-(methylsulfinyl)phenyl]-methylene]-1H-indene-3-acetic acid 4-(5-thioxo-5H-[1,2]dithiol-3-yl)-phenyl ester]
cell viability (MTT) (HepG2 cells): non-toxic
cell viability (MTT) (LS180 cells): non-toxic
increase in G6PD mRNA expression (G6PD mRNA): 1.5 fold

SMILES: COc1ccc(-c2cc(=S)ss2)cc1 [ADT, 5-[p-methoxyphenyl]-1,2-dithiole-3-thione]
increases in the phase II enzymes catalase and glutathione reductase [11]: less than 2 fold

SMILES: Cc1c2ccccc2c(C)c2c1ccc1ccccc12 [DMBA]
fold increase in hnCYP1A1 expression over DMSO control levels [12]: 12 fold
fold increase in CYP1B1 mRNA expression compared to DMSO controls (CYP1B1 mRNA [5]; TCDD 250 pmol, DMBA 1 μM): 8.4 fold
fold increase in CYP1B1 mRNA expression compared to DMSO controls (CYP1B1 mRNA [8]; TCDD 250 pmol, DMBA 1 μM): 2.5 fold

SMILES: [Na+].[SH-] [NaHS]
inhibition of TCDD (PAH)-induced EROD activity [1]: not inhibited

inhibition of TCDD (PAH)-induced EROD activity [1]: not inhibited
SMILES: O=C(O)Cc1ccccc1Nc1c(Cl)cccc1Cl [diclofenac]

inhibition of TCDD (PAH)-induced EROD activity [1]: not inhibited
induction of EROD activity [1]: 4.45 +/− 0.09 pmoles/min/well
SMILES: CC1=C(CC(=O)O)c2cc(F)ccc2/C1=C\c1ccc([S+](C)[O-])cc1 (stereo not shown) [sulindac]
